The text below walks through data of ChEMBL document CHEMBL1158477, “Synthesis, in vivo evaluation, and molecular modeling studies of new pyrazolo[5,1-c][1,2,4]benzotriazine 5-oxide derivatives. Identification of a bifunctional hydrogen bond area related to the inverse agonism” (J Med Chem, 2009).

For one assay, the species on record is Bos taurus. The assay is described as follows: Displacement of [3H]flumazenil from GABAA/Benzodiazepine receptor in bovine brain at 10 uM. An outline of the steps: (§1)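 Bovine brain membranes; displacement of specific [3H]flumazenil (Ro15-1788) binding. Percent inhibition measured at 10 μM; Ki determined only when inhibition at that concentration exceeded 80%. Ki given as mean ± SEM of five determinations.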
On the technique in general: Loss of bound radioactivity is the signal in a displacement assay; it reports binding, not function.

A short description of assay [1]: Displacement of [3H]flumazenil from GABAA/Benzodiazepine receptor in bovine brain. Details: species or system Bos taurus. An outline of the steps: as §1

For the compound `[O-][n+]1nc2c(I)cnn2c2cc(OCCc3ccccc3)ccc21`, the Activity in the assay filed under Bos taurus was more than 80%. This compound gave a Ki in assay [1] of 43 nM. On the same counts, the results for `O=C(OCc1cccs1)c1cnn2c1n[n+]([O-])c1ccc(C(F)(F)F)cc12` are more than 80% and 10 nM. For `CC(Cc1ccccc1)Oc1ccc2c(c1)n1ncc(I)c1n[n+]2[O-]` (racemic), in that order: more than 80% and 103 nM.

As for `[O-][n+]1nc2c(I)cnn2c2cc(OCc3ccccc3OC(F)(F)F)ccc21`, the Activity in the assay listed under Bos taurus was more than 80%. The Ki in assay [1] is 6.6 nM.

Turning to `[O-][n+]1nc2c(I)cnn2c2cc(OCc3ccc(Cl)cc3)ccc21`, in the assay filed under Bos taurus, the Activity was more than 80%. The compound further yielded a Ki in assay [1] of 11 nM. On the same counts, the results for `Cc1ccc2c(c1)n1ncc(C(=O)OCc3cccs3)c1n[n+]2[O-]` are more than 80% and 1.41 nM. On the same counts, the results for `CCOC(=O)c1cnn2c1n[n+]([O-])c1ccc(Oc3ccccc3)cc12` are more than 80% and 12 nM. On to `COc1ccc(COc2ccc3c(c2)n2ncc(I)c2n[n+]3[O-])cc1`, for which, in the assay filed under Bos taurus, the Activity was more than 80%. In assay [1], this compound yielded a Ki of 4.5 nM. On the same counts, the results for `CCCCCCCCOc1ccc2c(c1)n1ncc(I)c1n[n+]2[O-]` are more than 80% and 1620 nM.

Turning to `CCOc1cnn2c1n[n+]([O-])c1ccc(C(=O)OCc3ccccc3OC)cc12`, the Activity in the assay filed under Bos taurus is more than 80%. In addition, the Ki in assay [1] stood at 0.31 nM. `CCOC(=O)c1cnn2c1n[n+]([O-])c1ccc(-c3ccccc3)cc12` returned an Activity in the assay listed under Bos taurus of 40%. `[O-][n+]1nc2c(Cl)cnn2c2cc(-c3ccccc3)ccc21` yielded an Activity in the assay listed under Bos taurus of 45%. In turn, `COc1ccccc1COC(=O)c1ccc2c(c1)n1ncc(C)c1n[n+]2[O-]` returned an Activity in the assay listed under Bos taurus of more than 80%. The compound further displayed a Ki in assay [1] of 2.3 nM. On the same counts, the results for `COc1ccccc1COC(=O)c1cnn2c1n[n+]([O-])c1ccc(Oc3ccccc3)cc12` are more than 80% and 1.75 nM. For `[O-][n+]1nc2c(I)cnn2c2cc(CCc3ccccc3)ccc21`, in that order: more than 80% and 464 nM. In turn, `[O-][n+]1nc2ccnn2c2cc(-c3ccccc3)ccc21` gave an Activity in the assay filed under Bos taurus of 10%. As to `CCOC(=O)c1cnn2c1n[n+]([O-])c1ccc(OCc3ccccc3)cc12`, the Activity in the assay listed under Bos taurus was more than 80%. In assay [1], the affinity corresponds to a Ki of 2.1 nM. `COc1ccccc1COC(=O)c1ccc2c(c1)n1ncc(C(F)(F)F)c1n[n+]2[O-]` yielded an Activity in the assay listed under Bos taurus of more than 80%. For the same compound, in assay [1], the Ki came out at 5.8 nM. On the same counts, the results for `[O-][n+]1nc2c(-c3ccsc3)cnn2c2cc(Oc3ccccc3)ccc21` are more than 80% and 68 nM. For `[O-][n+]1nc2c(I)cnn2c2cc(OC3CCCCC3)ccc21`, in that order: more than 80% and 188 nM. On to `CC(Oc1ccc2c(c1)n1ncc(I)c1n[n+]2[O-])c1ccccc1` (racemic) [listing 1 of 2 here], for which the Ki in assay [1] is 3.4 nM. As for `COc1ccccc1COc1ccc2c(c1)n1ncc(I)c1n[n+]2[O-]`, the Activity in the assay filed under Bos taurus was more than 80%. This compound showed a Ki in assay [1] of 0.42 nM. `[O-][n+]1nc2c(I)cnn2c2cc(/C=C/c3ccccc3)ccc21` registered an Activity in the assay listed under Bos taurus of more than 80%. This compound also displayed a Ki in assay [1] of 2000 nM. On the same counts, the results for `O=C(OCc1cccs1)c1cnn2c1n[n+]([O-])c1ccc(Oc3ccccc3)cc12` are more than 80% and 0.7 nM. For `[O-][n+]1nc2c(I)cnn2c2cc(Oc3ccc4ccccc4c3)ccc21`, in that order: more than 80% and 94 nM.

For the compound `CC(COc1ccc2c(c1)n1ncc(I)c1n[n+]2[O-])c1ccccc1` (racemic), in the assay filed under Bos taurus, the Activity is more than 80%. In addition, in assay [1], the Ki is 160 nM. For `[O-][n+]1nc2c(I)cnn2c2cc(OCc3ccco3)ccc21`, in that order: more than 80% and 0.8 nM. On the same counts, the results for `[O-][n+]1nc2c(I)cnn2c2cc(OCc3cccs3)ccc21` are more than 80% and 1.2 nM. `CC(Oc1ccc2c(c1)n1ncc(I)c1n[n+]2[O-])c1ccccc1` (racemic) [listing 2 of 2 here] came in with an Activity in the assay listed under Bos taurus of more than 80%. Compound `Ic1cnn2c1nnc1ccc(OCc3ccccc3)cc12` yielded an Activity in the assay filed under Bos taurus of more than 80%. Moreover, the Ki in assay [1] is 1 nM. For `[O-][n+]1nc2c(I)cnn2c2cc(-c3ccccc3)ccc21`, in that order: more than 80% and 966 nM. For `[O-][n+]1nc2ccnn2c2cc(OCc3ccccc3)ccc21`, in that order: more than 80% and 116 nM. On the same counts, the results for `[O-][n+]1nc2c(Cl)cnn2c2cc(Oc3ccccc3)ccc21` are more than 80% and 43 nM. `[O-][n+]1nc2c(Br)cnn2c2cc(-c3ccccc3)ccc21` returned an Activity in the assay listed under Bos taurus of more than 80%. Further, the Ki in assay [1] came to 802 nM. For `COc1ccccc1COC(=O)c1ccc2c(c1)n1ncc(Cl)c1n[n+]2[O-]`, in that order: more than 80% and 1 nM. `CCOc1ccc2c(c1)n1ncc(C(=O)OCc3cccs3)c1n[n+]2[O-]` displayed an Activity in the assay filed under Bos taurus of more than 80%. The compound further yielded a Ki in assay [1] of 0.85 nM.

As a reminder, the Ki is the dissociation constant of the complex between target and ligand, obtained from inhibition or displacement. Lower therefore signals higher affinity.
